Assay results taken from ChEMBL document CHEMBL1139365, “Inhibition of MDR1 activity in vitro by a novel class of diltiazem analogues: toward new candidates” (J Med Chem, 2009).
Activity calls are given as the source filed them. The rule behind the calls is not given here.

Columns and labels:
A2780 [1] = experiment: Ratio of IC50 for human A2780/DX3 cells to IC50 for human A2780 cells assessed as mean resistance index; type: functional
In short: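 Doxorubicin alone tested by 3-day MTT assay in both lines (absorbance at 540 nm). IC50 from dose–response curves. Index is the mean IC50 in resistant cells divided by the mean IC50 in sensitive cells.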

A2780 [2] = experiment: Antiproliferative activity against human A2780 cells after 3 days by MTT assay; type: functional, cell-based; settings: for IC50: Homo sapiens, A2780, 72 h
In short: (§1)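 Cells plated 6–8 h in 96-well plates. Compound alone, in duplicate at ≥5 concentrations (3-fold serial dilutions, top 100 μM), with final DMSO […] after predilution in FCS. After 3 days, MTT 4 h at 37 °C, formazan dissolved in DMSO, A540. IC50 taken from single dose–response curves; 3–4 experiments. A2780/DX3 kept doxorubicin-free 2–3 days beforehand.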

[3] = Antiproliferative activity against human A2780/DX3 cells after 3 days by MTT assay; type: functional, cell-based; settings: for IC50: Homo sapiens, A2780/DX3, 72 h; in short: as §1
A2780 ADR [4] = experiment: Reversal of P-gp 170-mediated multidrug resistance in human A2780/DX3 cells assessed as increase in intracellular doxorubicin accumulation at 5 times IC5 pretreated for 2 hrs before doxorubicin administration measured after 2 hrs by epifluorescent microscopic analysis; type: cell-based
In short: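 A2780/DX3 cells on chamber slides at 75–85% confluence, pretreated 2 h with compound at five times the concentration giving 5% growth inhibition. Doxorubicin 10 μM then added for 2 h. Cells washed in cold PBS, fixed in 3.7% paraformaldehyde/2% sucrose, mounted and imaged by epifluorescence at 20X. Untreated and compound-only controls included.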

A2780 ADR [5] = experiment: Reversal of P-gp 170-mediated multidrug resistance in human A2780/DX3 cells assessed as reduction in doxorubicin IC50 at IC5 pretreated for 6 hrs before doxorubicin administration measured after 3 days by MTT assay; type: cell-based; set-up: scale not given: the % may be the effect or the level left
In short: (§2)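 A2780/DX3 cells went into medium holding the modulator at its MTT-derived 0% or 5% growth-inhibition concentration. Doxorubicin (30–0.048 μM serial dilutions, modulator kept constant) was added 6 h later. MTT (2 mg/mL) was added after 3 days for 4 h at 37 °C, formazan dissolved in DMSO, A540 read. IC50 came from dose–response curves, repeated 4–6 times. % reduction is versus doxorubicin alone in the same experiment. Kruskal–Wallis/Mann–Whitney tests.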

A2780 ADR [6] = experiment: Reversal of P-gp 170-mediated multidrug resistance in human A2780/DX3 cells assessed as reduction in doxorubicin IC50 at IC0 pretreated for 6 hrs before doxorubicin administration measured after 3 days by MTT assay; type: cell-based; set-up: scale not given: the % may be the effect or the level left; in short: as §2
[7] = Antiproliferative activity against human A2780/DX3 cells at 0.81 uM after 3 days by MTT assay; type: functional; settings: A2780/DX3, 72 h
A2780 ADR [8] = experiment: Reversal of P-gp 170-mediated multidrug resistance in human A2780/DX3 cells assessed as increase in intracellular doxorubicin accumulation at 5 times IC5 pretreated for 2 hrs before doxorubicin administration measured after 2 hrs by flow cytometry; type: cell-based
In short: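 A2780/DX3 cells (kept in 0.1 μM doxorubicin, drug withdrawn 2–3 days before use) seeded in flasks, grown 24 h to 75–85% confluence. Modulator given at five times the 5%-growth-inhibition concentration for 2 h, then 10 μM doxorubicin for 2 h more. Cells trypsinized, fixed in 3.7% paraformaldehyde/2% sucrose in PBS. Flow cytometry, 488 nm excitation, 575 nm bandpass. Read-out is MFI, with % increase taken from the MFI ratio to doxorubicin alone.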

A2780 [9] = experiment: Antiproliferative activity against human A2780 cells at 0.14 uM after 3 days by MTT assay; type: functional; settings: A2780, 72 h
A2780 [10] = experiment: Antiproliferative activity against human A2780 cells at 0.15 uM after 3 days by MTT assay; type: functional; settings: A2780, 72 h
[11] = Antiproliferative activity against human A2780/DX3 cells at 0.3 uM after 3 days by MTT assay; type: functional; settings: A2780/DX3, 72 h
[12] = Antiproliferative activity against human A2780/DX3 cells at 4.0 uM after 3 days by MTT assay; type: functional; settings: A2780/DX3, 72 h
A2780 [13] = experiment: Down regulation of P-gp 170 expression in human A2780 cells after 72 hrs by flow cytometry; type: functional, cell-based
In short: (§3)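 Cells exposed 72 h to compound at concentrations giving 5% or 0% growth inhibition. Then washed in PBS/2% FCS; 2.5 × 10^5 cells stained at 4 °C with anti-Pgp MM4.17 monoclonal, then FITC goat anti-mouse IgG, and analysed by flow cytometry.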

[14] = Down regulation of P-gp 170 expression in human A2780/DX3 cells after 72 hrs by flow cytometry; type: functional, cell-based; in short: as §3
A2780 [15] = experiment: Antiproliferative activity against human A2780 cells at 2.9 uM after 3 days by MTT assay; type: functional; settings: A2780, 72 h
[16] = Antiproliferative activity against human A2780/DX3 cells at 1.23 uM after 3 days by MTT assay; type: functional; settings: A2780/DX3, 72 h
A2780 [17] = experiment: Antiproliferative activity against human A2780 cells at 1.3 uM after 3 days by MTT assay; type: functional; settings: A2780, 72 h
A2780 [18] = experiment: Antiproliferative activity against human A2780 cells at 2.20 uM after 3 days by MTT assay; type: functional; settings: A2780, 72 h
[19] = Antiproliferative activity against human A2780/DX3 cells at 2.40 uM after 3 days by MTT assay; type: functional; settings: A2780/DX3, 72 h

SMILES | IC50 (A2780 [2]) [µM] | IC50 [3] [µM] | Activity (A2780 ADR [5]) [%] | Activity (A2780 ADR [6]) [%] | Activity (A2780 ADR [8]) [%] | IC5 (A2780 [2]) [µM] | IC5 [3] [µM] | Activity (A2780 [13]) | Activity [14] | also measured
O=c1onc2n1C=CSC2(O)c1ccc(Cl)cc1 (stereo not drawn) | > 100 | > 100 | 10 | 3 | < 48 | 0.48 | 3.02 |  |  | inhibition at 0.81 µM [7]: 0%; inhibition at 0.14 µM (A2780 [9]): 0%
CCCCCOC1(c2ccc(Cl)cc2)SC=C(C)n2c1noc2=O (stereo not drawn) | > 100 | > 100 | -38 | -39 | 248 | 7.8 | 19 | inactive | inactive | inhibition at 4 µM [12]: 0%; inhibition at 2.9 µM (A2780 [15]): 0%
CC/C=C/COC1(c2ccc(Br)cc2)SC=C(C)n2c1noc2=O (stereo not drawn) | 59 | 111 | -23 | -8 | < 48 | 1.9 | 2.45 |  |  | inhibition at 1.23 µM [16]: 0%; inhibition at 1.3 µM (A2780 [17]): 0%
CC/C=C\COC1(c2ccc(Cl)cc2)SC=C(C)n2c1noc2=O (stereo not drawn) | 55 | 103 | -47 | -9 | 429 | 3.5 | 20.7 | inactive | inactive | inhibition at 2.2 µM (A2780 [18]): 0%; inhibition at 2.4 µM [19]: 0%

Now from value to molecule, other results behind:

IC50 (A2780 [2]) [µM] | SMILES | IC50 [3] [µM] | Activity (A2780 ADR [5]) [%] | Activity (A2780 ADR [6]) [%] | Activity (A2780 ADR [8]) [%] | IC5 (A2780 [2]) [µM] | IC5 [3] [µM] | Activity (A2780 [13]) | Activity [14] | also measured
0.02 | COc1cccc2c1C(=O)c1c(O)c3c(c(O)c1C2=O)C[C@@](O)(C(=O)CO)C[C@@H]3O[C@H]1C[C@H](N)[C@H](O)[C@H](C)O1 [DOXORUBICIN] | 2.21 |  |  |  |  |  |  |  | Ratio IC50 (A2780 [1]): 93; Activity_index (A2780 ADR [4]): Active
55 | CC/C=C/COC1(c2ccc(Cl)cc2)SC=C(C)n2c1noc2=O (stereo not drawn) | 88 | -1 | 2 | < 48 | 1.26 | 2.5 |  |  | inhibition at 0.15 µM (A2780 [10]): 0%; inhibition at 0.3 µM [11]: 0%
